Assay outcomes (PubChem BioAssay)
The list is not random: actives were taken first. Their share in the collection is about 2.5%.
EWS-Fli block: inhibitors of EWS/Fli oncoprotein transcriptional activity. A673 NR0B1-luciferase reporter, viability-normalised. inhibition, % at 12.6 µM. 0.67% of 350,000 active. AID 651661;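 active = mean inhibition of at least 50% after viability correction, with every replicate also passing that limit; inconclusive = mean reaches 50% but only one of two replicates passes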;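 also: firefly luciferase signal divided by Alamar Blue viability fluorescence both relative to DMSO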
MLL AF4-AF9 inh: inhibitors of human MLL-AF4/AF9 interaction; inhibition, % at 10 µM; 0.47% of 350,000 active; AID 651704; AlphaScreen, biotin-AF4 peptide binding to FLAG-AF9;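 active = every replicate reaching a set inhibition limit, whatever the replicate mean, cut at about 25% in these data; inconclusive = mean inhibition reaches that limit but some replicates miss it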;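 also: 0% = plate neutral control median and 100% = total signal loss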
Target sequence (P42568 whole entry, looked up): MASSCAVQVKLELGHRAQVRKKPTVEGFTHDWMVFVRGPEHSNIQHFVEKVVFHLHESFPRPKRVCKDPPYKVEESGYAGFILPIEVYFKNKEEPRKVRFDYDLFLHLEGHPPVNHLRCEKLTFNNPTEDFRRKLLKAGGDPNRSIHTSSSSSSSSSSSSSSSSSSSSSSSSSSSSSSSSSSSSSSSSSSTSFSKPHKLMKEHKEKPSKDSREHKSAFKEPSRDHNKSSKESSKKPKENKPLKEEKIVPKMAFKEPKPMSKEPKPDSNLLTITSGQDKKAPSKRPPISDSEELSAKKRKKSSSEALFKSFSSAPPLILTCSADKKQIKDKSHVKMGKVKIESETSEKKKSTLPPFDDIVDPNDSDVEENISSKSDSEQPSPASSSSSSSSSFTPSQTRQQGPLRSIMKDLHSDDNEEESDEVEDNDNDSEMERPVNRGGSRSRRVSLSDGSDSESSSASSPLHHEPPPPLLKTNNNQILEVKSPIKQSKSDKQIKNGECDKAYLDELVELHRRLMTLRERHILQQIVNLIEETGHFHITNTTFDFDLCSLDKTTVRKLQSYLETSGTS
FN deposit inh: fibronectin deposition inhibition. AH1F fibroblasts, Alexa488-fibronectin deposition fluorescence, overnight. inhibition, % at 12.6 µM. 0.086% of 350,000 active. AID 743247;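 active = mean inhibition across replicates of 30% or more, regardless of how many single replicates reach that level; inconclusive = mean under 30% yet at least half of replicates reach 30%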;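 also: positive control wells lacked labelled fibronectin entirely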
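Material: AH1F fibroblast monolayer depositing Alexa488-labelled fibronectin into matrix | Input: 10000 AH1F cells/well | Medium: DMEM plus 2% serum, read in PBS | Reagent: Alexa488-fibronectin, 24 nM final in well | Compound dosing: One dose per compound, pinned | Schedule: 1 h adhesion, overnight exposure | Measured by: Fluorescence at 485 nm excitation, 525 nm emission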
N-glyco inh: blocks N-linked glycosylation in D54 reporter cells | D54 ERlucT glycosylation luciferase reporter, 24 h; percent of 100 nM tunicamycin response | reporter increase, % at 12.5 µM | 0.23% of 360,000 active;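 active = mean luciferase reporter signal, scaled so untreated is 0 and the glycosylation-blocking control 100, at or above a set limit in every replicate; inconclusive = mean reaches the limit but not every replicate does; inactive = mean below the limit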;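 also: luciferase carries N-glycosylation sites so blocking glycosylation raises the light; 0% = median of neutral control wells and 100% = median of 100 nM tunicamycin wells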
HIV Env fusion: HIV envelope-mediated fusion inhibition; inhibition, % at 12.3 µM; AID 651610; 1.1% of 360,000 active; HeLa-JRFL Env/CEM21 cell fusion, luciferase;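 active = mean replicate inhibition score of at least 50 and every replicate individually at or above 50; inconclusive = only one of the two criteria met; inactive = mean below 50 and not all replicates reaching 50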;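 also: 0% = plate neutral controls and 100% = maraviroc near 300 nM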
PAX8 inh HTS: lowers PAX8-driven luciferase in RMG-I cells; 1.2% of 360,000 active; RMG-I TPO-luciferase reporter, SteadyGlo, 24 h; AID 652154; inhibition, % at 12.6 µM;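 active = mean replicate inhibition at least 60% with every replicate also reaching 60%; inconclusive = only one of the two criteria is met; inactive = mean below 60% and not all replicates reaching 60%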;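 also: luciferase light reporting Pax8 driven TPO promoter activity; plate controls were median of neutral control wells for no effect and mitoxantrone controls for full effect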
* hit, by the source's call; [ ] = another dose, or the depositor's remark.

What do the screens show for `O=C(CC(=O)c1cc(Cl)ccc1O)c1ccccc1`?
EWS-Fli block: -3; MLL AF4-AF9 inh: -8; N-glyco inh: 0

How did COc1ccc(S(=O)(=O)N2CC[C@@H]3[C@@H](CO)Nc4ccc(C#Cc5ccccc5OC)cc4[C@@H]32)cc1 do in these assays?
EWS-Fli block: 4; MLL AF4-AF9 inh: 1; FN deposit inh: 0; PAX8 inh HTS: 23

How did CN(C)CC(=O)N1CCCCN2[C@@H](CO)[C@H](c3ccc(/C=C/c4ccccc4)cc3)[C@@H]2C1 do in these assays?
EWS-Fli block: 23; MLL AF4-AF9 inh: -2; PAX8 inh HTS: 67*

How did COc1ccc(OCC(=O)Nc2ccc(N3CCCCC3)cc2)cc1 do in these assays?
EWS-Fli block: 7; MLL AF4-AF9 inh: -2; FN deposit inh: -6; N-glyco inh: 1; HIV Env fusion: 31; PAX8 inh HTS: 15

What do the screens show for `C[C@@H]1CN([C@H](C)CO)C(=O)c2cc(NS(=O)(=O)c3ccccc3)ccc2O[C@@H](C)CCCCO[C@@H]1CN(C)CC1CCCCC1`?
EWS-Fli block: 10; MLL AF4-AF9 inh: 3; HIV Env fusion: 4[16.7 µM]; PAX8 inh HTS: 89*

How did CC(C)c1ccc(N(C(=O)c2csnn2)C(C(=O)NC2CCCC2)c2ccncc2)cc1 (stereo not drawn) do in these assays?
EWS-Fli block: -53; MLL AF4-AF9 inh: -1; FN deposit inh: 1; N-glyco inh: 1; HIV Env fusion: 77*; PAX8 inh HTS: -3

How did CN(C)C(=O)[C@H]1[C@H](CO)[C@H]2Cn3c(ccc(-c4cccc(F)c4)c3=O)[C@@H]1N2CC1CC1 do in these assays?
EWS-Fli block: -11; MLL AF4-AF9 inh: -2; PAX8 inh HTS: -14

How did CC[C@@]1(O)C(=O)OCc2c1cc1n(c2=O)Cc2cc3c(CN(C)C)c(O)ccc3nc2-1 do in these assays?
EWS-Fli block: 63*; MLL AF4-AF9 inh: -7; FN deposit inh: -12; N-glyco inh: -9; PAX8 inh HTS: 102*

How did CCC(=O)Nc1ccc2c(c1)OC[C@@H](C)N(Cc1ccccc1OC)C[C@H](C)[C@@H](OC)CN(C)C2=O do in these assays?
EWS-Fli block: -1; MLL AF4-AF9 inh: -2; FN deposit inh: 6; PAX8 inh HTS: -6

Results for CO[C@H]1CC[C@@H]2CCN(C)C(=O)[C@@H](C)[C@H](OC)CN(C)C(=O)c3cc(C#N)ccc3OC[C@@H]1O2 ?
EWS-Fli block: -1; MLL AF4-AF9 inh: -2; FN deposit inh: -31; HIV Env fusion: 28[16.7 µM]; PAX8 inh HTS: 0

How did COc1ccc(C[C@H]2CN3C(=NC[C@H]3Cc3ccccc3)N2CCNC(=O)c2ccc(C)c(Br)c2)cc1 do in these assays?
N-glyco inh: -16

Results for CC(C)c1ccc(N(C(=O)c2ccco2)C(C(=O)NC2CCCC2)c2ccncc2)cc1 (stereo not drawn) ?
EWS-Fli block: -31; MLL AF4-AF9 inh: -1; FN deposit inh: -1; N-glyco inh: 0; HIV Env fusion: 62*; PAX8 inh HTS: -56

How did Nc1ncnc2c(C3OC(CO)C(O)C3O)c[nH]c12 (stereo not drawn) do in these assays?
EWS-Fli block: 46; MLL AF4-AF9 inh: 5; FN deposit inh: 24; N-glyco inh: -20; HIV Env fusion: 95*; PAX8 inh HTS: 118*

What do the screens show for `C[C@@H]1CCCCO[C@H](CN(C)Cc2ccccc2)[C@H](C)CN([C@@H](C)CO)C(=O)c2cc(NC(=O)Nc3ccc(C(F)(F)F)cc3)ccc2O1`?
EWS-Fli block: 3; MLL AF4-AF9 inh: -1; FN deposit inh: 2; HIV Env fusion: 42[16.7 µM]; PAX8 inh HTS: 115*

How did CC(C)NC(=O)Nc1ccc2c(c1)C(=O)N([C@@H](C)CO)C[C@@H](C)[C@@H](CN(C)C(=O)Nc1ccc(C(F)(F)F)cc1)OCCCC[C@@H](C)O2 do in these assays?
EWS-Fli block: 4; MLL AF4-AF9 inh: 0; HIV Env fusion: 79*[16.7 µM]; PAX8 inh HTS: 12

Results for COCC#Cc1ccc2c(c1)O[C@@H](CN(C)C(=O)Nc1ccc(OC)cc1)[C@@H](C)CN([C@H](C)CO)S2(=O)=O ?
EWS-Fli block: -9; MLL AF4-AF9 inh: 4; FN deposit inh: 10; HIV Env fusion: -11[16.7 µM]

What do the screens show for `COc1ccc(O)c(/C=N/Nc2nc3ccccc3[nH]2)c1`?
EWS-Fli block: -7; MLL AF4-AF9 inh: 17; FN deposit inh: 2; N-glyco inh: 2; HIV Env fusion: -28; PAX8 inh HTS: -12

Results for O=S(=O)(CCSc1nc2ccccc2s1)c1nc2ccccc2s1 ?
FN deposit inh: 4; N-glyco inh: -9; HIV Env fusion: 29; PAX8 inh HTS: 104*

How did CC(C)CC#Cc1ccc2c(c1)O[C@@H](CN(C)CC1CCOCC1)[C@@H](C)CN([C@@H](C)CO)S2(=O)=O do in these assays?
EWS-Fli block: 24; MLL AF4-AF9 inh: 4; HIV Env fusion: -15[16.7 µM]

What do the screens show for `CO[C@H]1CC[C@@H]2CCN(C)C(=O)[C@@H](C)[C@H](OC)CN(C)C(=O)c3cccc(C#N)c3OC[C@@H]1O2`?
EWS-Fli block: -12; MLL AF4-AF9 inh: -2; FN deposit inh: -1; HIV Env fusion: 9[16.7 µM]; PAX8 inh HTS: -9

What do the screens show for `COc1ccc2[nH]c(=O)c3c(c2c1)OC(C)(C)C=C3`?
MLL AF4-AF9 inh: -10; FN deposit inh: 6; N-glyco inh: -8; HIV Env fusion: 136*; PAX8 inh HTS: -25

How did C[C@@H]1CN([C@@H](C)CO)C(=O)c2cc(NC(=O)C3CCCCC3)ccc2O[C@@H](C)CCCCO[C@@H]1CN(C)C(=O)NC1CCCCC1 do in these assays?
EWS-Fli block: 2; MLL AF4-AF9 inh: 2; HIV Env fusion: -14[16.7 µM]; PAX8 inh HTS: 10

Results for COC(=O)C1C=CC(OC2OC(COC(C)=O)C(OC(C)=O)C(OC(C)=O)C2OC(C)=O)n2c(=O)n(-c3ccccc3)c(=O)n21 (stereo not drawn) ?
EWS-Fli block: -4; MLL AF4-AF9 inh: 0; FN deposit inh: 4; N-glyco inh: -11; HIV Env fusion: -17; PAX8 inh HTS: 101*

What do the screens show for `CO[C@H]1CN(C)C(=O)c2cc(NC(=O)C3CCCCC3)ccc2OC[C@H](C)N(C)C[C@@H]1C`?
EWS-Fli block: -8; MLL AF4-AF9 inh: -1; PAX8 inh HTS: -36

How did CC(=O)Nc1ccc(C(=O)N/N=C/c2ccccc2OCc2ccccc2)cc1 do in these assays?
EWS-Fli block: 3; MLL AF4-AF9 inh: 3; FN deposit inh: 4; N-glyco inh: 41*; HIV Env fusion: 0; PAX8 inh HTS: 1

How did COCC#Cc1ccc2c(c1)O[C@@H](CN(C)Cc1ccncc1)[C@H](C)CN([C@H](C)CO)S2(=O)=O do in these assays?
EWS-Fli block: -11; MLL AF4-AF9 inh: 1; FN deposit inh: -11; HIV Env fusion: -6[16.7 µM]

Results for C[C@@H]1CN([C@@H](C)CO)S(=O)(=O)c2ccc(-c3ccccc3F)cc2O[C@@H]1CN(C)Cc1ccncc1 ?
EWS-Fli block: -6; MLL AF4-AF9 inh: 5; FN deposit inh: -8; HIV Env fusion: -23[16.7 µM]

Results for Cc1ccc(S(=O)(=O)N(C)C[C@@H]2Oc3ccc(NC(=O)CCC(F)(F)F)cc3CC(=O)N([C@@H](C)CO)C[C@@H]2C)cc1 ?
EWS-Fli block: 66*; MLL AF4-AF9 inh: -2; FN deposit inh: 5; N-glyco inh: 33*; PAX8 inh HTS: 12

Results for COCC1CCCN(Cc2cn(Cc3ccccc3)nc2-c2cc3ccccc3o2)C1 (stereo not drawn) ?
EWS-Fli block: 5; MLL AF4-AF9 inh: 5; FN deposit inh: 16; N-glyco inh: -6; HIV Env fusion: 58*; PAX8 inh HTS: 18

What do the screens show for `CCc1nn2c(NCCCO)cc(C)nc2c1-c1ccc(F)cc1`?
EWS-Fli block: 1; MLL AF4-AF9 inh: 3; FN deposit inh: 4; N-glyco inh: 28*; HIV Env fusion: -44; PAX8 inh HTS: -14
